Among the data in ChEMBL document CHEMBL4382192, “Discovery of a potent dual ALK and EGFR T790M inhibitor” (Eur J Med Chem, 2017) are Activity and concentration values, retold here.

Structures are written as SMILES.

Series [1] addresses SRSF protein kinase 2 (Homo sapiens) (UniProt P78362). Kind of series: Binding affinity to wild-type human full length SRPK2 (M1 to S686 residues) expressed in bacterial expression system assessed as residual binding level at 1 uM by Kinomescan method relative to control. The method in brief: (§1)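 Single-point kinome-wide KINOMEscan binding panel, test compound at 1 μM, run by the provider's standard protocol.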

In series [2] the target is Tyrosine-protein kinase Lyn (Homo sapiens) (UniProt P07948). Description: Binding affinity to wild-type human partial length LYN (C219 to Q511 residues) expressed in bacterial expression system assessed as residual binding level at 1 uM by Kinomescan method relative to control.
Chain of Tyrosine-protein kinase Lyn (Homo sapiens) (P07948 2-512 limits assumed): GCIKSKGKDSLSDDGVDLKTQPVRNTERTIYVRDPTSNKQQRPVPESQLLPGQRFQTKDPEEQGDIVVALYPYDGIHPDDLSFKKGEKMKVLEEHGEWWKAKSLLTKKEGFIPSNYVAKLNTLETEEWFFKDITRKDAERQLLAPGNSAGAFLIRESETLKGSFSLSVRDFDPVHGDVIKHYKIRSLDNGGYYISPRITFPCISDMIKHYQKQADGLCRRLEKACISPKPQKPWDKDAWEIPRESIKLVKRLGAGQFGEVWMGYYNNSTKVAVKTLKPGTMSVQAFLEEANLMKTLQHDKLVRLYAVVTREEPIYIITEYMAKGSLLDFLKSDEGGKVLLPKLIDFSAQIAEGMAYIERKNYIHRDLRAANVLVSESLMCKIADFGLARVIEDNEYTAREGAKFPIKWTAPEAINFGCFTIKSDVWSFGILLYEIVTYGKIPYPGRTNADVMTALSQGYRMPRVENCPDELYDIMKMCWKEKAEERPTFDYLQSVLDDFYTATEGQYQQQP
The target of series [3] is Wee1-like protein kinase (Homo sapiens) (UniProt P30291). Kind of series: Binding affinity to wild-type human partial length WEE1 (M291 to K575 residues) expressed in bacterial expression system assessed as residual binding level at 1 uM by Kinomescan method relative to control.
Chain of Wee1-like protein kinase (Homo sapiens) (P30291 whole entry, looked up, the tested form may be a part): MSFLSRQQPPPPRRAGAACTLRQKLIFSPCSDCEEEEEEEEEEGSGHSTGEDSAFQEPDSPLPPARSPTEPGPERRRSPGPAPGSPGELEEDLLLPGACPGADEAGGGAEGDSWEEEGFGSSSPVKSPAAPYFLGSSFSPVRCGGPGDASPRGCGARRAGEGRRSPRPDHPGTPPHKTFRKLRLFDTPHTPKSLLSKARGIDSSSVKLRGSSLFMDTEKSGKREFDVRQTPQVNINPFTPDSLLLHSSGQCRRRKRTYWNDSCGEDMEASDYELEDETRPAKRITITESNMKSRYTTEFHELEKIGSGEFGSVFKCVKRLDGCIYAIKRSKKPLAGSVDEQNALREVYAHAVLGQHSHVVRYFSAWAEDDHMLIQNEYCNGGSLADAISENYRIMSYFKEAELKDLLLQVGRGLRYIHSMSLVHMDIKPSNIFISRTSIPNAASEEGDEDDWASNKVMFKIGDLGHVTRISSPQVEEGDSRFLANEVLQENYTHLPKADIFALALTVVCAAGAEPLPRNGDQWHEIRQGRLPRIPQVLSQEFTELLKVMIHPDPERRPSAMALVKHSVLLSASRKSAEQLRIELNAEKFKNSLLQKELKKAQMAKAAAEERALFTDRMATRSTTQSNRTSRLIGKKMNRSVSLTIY
The target of series [4] is Serine/threonine-protein kinase ICK (Homo sapiens) (UniProt Q9UPZ9). Kind of series: Binding affinity to wild-type human partial length ICK (M1 to P314 residues) expressed in mammalian expression system assessed as residual binding level at 1 uM by Kinomescan method relative to control.
Chain of Serine/threonine-protein kinase ICK (Homo sapiens) (Q9UPZ9 whole entry, the tested form may be a part): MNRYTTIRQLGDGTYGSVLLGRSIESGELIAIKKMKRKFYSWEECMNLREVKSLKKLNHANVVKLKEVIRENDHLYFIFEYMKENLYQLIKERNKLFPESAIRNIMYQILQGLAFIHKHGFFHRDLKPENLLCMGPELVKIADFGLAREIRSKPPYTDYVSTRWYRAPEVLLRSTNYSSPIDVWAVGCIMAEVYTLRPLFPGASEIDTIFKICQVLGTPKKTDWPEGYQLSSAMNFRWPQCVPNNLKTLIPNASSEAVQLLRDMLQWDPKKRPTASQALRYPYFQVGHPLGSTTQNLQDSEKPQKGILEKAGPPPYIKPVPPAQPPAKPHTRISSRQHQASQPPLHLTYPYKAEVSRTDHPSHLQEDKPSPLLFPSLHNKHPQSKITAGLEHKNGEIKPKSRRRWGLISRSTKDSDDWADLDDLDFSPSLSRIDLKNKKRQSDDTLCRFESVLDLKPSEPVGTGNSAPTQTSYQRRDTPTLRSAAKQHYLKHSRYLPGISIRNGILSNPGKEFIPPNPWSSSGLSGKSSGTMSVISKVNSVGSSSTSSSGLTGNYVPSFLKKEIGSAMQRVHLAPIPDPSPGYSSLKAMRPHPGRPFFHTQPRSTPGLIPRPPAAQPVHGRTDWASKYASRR
Series [5] addresses Serine/threonine-protein kinase 26 (Homo sapiens) (UniProt Q9P289). Description: Binding affinity to wild-type human full length MST4 (M1 to P416 residues) expressed in mammalian expression system assessed as residual binding level at 1 uM by Kinomescan method relative to control. The method in brief:
as §1

Series [6] addresses STE20-like serine/threonine-protein kinase (Homo sapiens, UniProt Q9H2G2). Kind of series: Binding affinity to wild-type human partial length SLK (S14 to A307 residues) expressed in bacterial expression system assessed as residual binding level at 1 uM by Kinomescan method relative to control.
Series [7] deals with Phosphatidylinositol 4,5-bisphosphate 3-kinase catalytic subunit alpha isoform (Homo sapiens), P42336 [Q546K]. Description: Binding affinity to human partial length PIK3CA Q546K mutant (R108 to N1068 residues) expressed in mammalian expression system assessed as residual binding level at 1 uM by Kinomescan method relative to control.
The target of series [8] is Mitogen-activated protein kinase kinase kinase 10 (Homo sapiens) (UniProt Q02779). Kind of series: Binding affinity to wild-type human partial length MLK2 (V52 to W380 residues) expressed in bacterial expression system assessed as residual binding level at 1 uM by Kinomescan method relative to control.
For series [9], the target named is Protein kinase C delta type (Homo sapiens) (UniProt Q05655). Kind of series: Binding affinity to wild-type human partial length PRKCD (Q328 to D676 residues) expressed in bacterial expression system assessed as residual binding level at 1 uM by Kinomescan method relative to control.
In series [10] the target is Cyclin-dependent kinase 14 (Homo sapiens) (UniProt O94921). Description: Binding affinity to wild-type human full length PFTK1 (M1 to H451 residues) expressed in bacterial expression system assessed as residual binding level at 1 uM by Kinomescan method relative to control. The procedure, abridged:
as §1

The test system of series [11] is Receptor-type tyrosine-protein kinase FLT3 (Homo sapiens), P36888 [UNDEFINED MUTATION]. Description: Binding affinity to human partial length FLT3 ITD/F691L double mutant expressed in bacterial expression system assessed as residual binding level at 1 uM by Kinomescan method relative to control. The method in brief:
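Kinome-wide selectivity panel run by the KINOMEscan method, with the test compound at a single concentration of 1 μM. Wild-type and mutant kinases were profiled in the same screen.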

Series [12] in a line: Drug uptake in mouse plasma at 10 mg/kg, po after 2 hrs. In kind it is ADME, organism-based.
For series [13], the system named is Phosphatidylinositol 4,5-bisphosphate 3-kinase catalytic subunit alpha isoform (Homo sapiens), P42336 [H1047Y]. Kind of series: Binding affinity to human partial length PIK3CA H1047Y mutant (R108 to N1068 residues) expressed in mammalian expression system assessed as residual binding level at 1 uM by Kinomescan method relative to control.
The target in series [14] is Cyclin-dependent kinase-like 3 (Homo sapiens) (UniProt Q8IVW4). Description: Binding affinity to wild-type human partial length CDKL3 (M1 to D327 residues) expressed in bacterial expression system assessed as residual binding level at 1 uM by Kinomescan method relative to control.
Chain of Cyclin-dependent kinase-like 3 (Homo sapiens) (Q8IVW4 whole entry, looked up, the tested form may be a part): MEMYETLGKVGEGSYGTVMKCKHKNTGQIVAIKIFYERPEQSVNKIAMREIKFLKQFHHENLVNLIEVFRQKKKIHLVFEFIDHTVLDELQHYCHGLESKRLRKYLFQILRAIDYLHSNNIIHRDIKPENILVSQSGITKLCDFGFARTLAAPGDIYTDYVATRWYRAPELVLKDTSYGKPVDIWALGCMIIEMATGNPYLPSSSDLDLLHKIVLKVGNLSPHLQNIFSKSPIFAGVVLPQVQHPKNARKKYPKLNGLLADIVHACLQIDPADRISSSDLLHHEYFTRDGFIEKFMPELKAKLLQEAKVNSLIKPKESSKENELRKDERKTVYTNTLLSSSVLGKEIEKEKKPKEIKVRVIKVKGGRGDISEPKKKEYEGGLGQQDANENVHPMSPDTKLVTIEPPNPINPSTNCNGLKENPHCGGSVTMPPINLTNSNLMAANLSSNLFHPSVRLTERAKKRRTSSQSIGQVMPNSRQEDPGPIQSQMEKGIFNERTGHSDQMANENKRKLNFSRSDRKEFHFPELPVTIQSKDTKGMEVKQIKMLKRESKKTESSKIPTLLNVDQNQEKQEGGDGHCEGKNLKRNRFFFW
The target of series [15] is Phosphatidylinositol 4-kinase beta (Homo sapiens) (UniProt Q9UBF8). Description: Binding affinity to wild-type human full length PIK4CB (M1 to M828 residues) expressed in mammalian expression system assessed as residual binding level at 1 uM by Kinomescan method relative to control. The procedure, abridged: as §1
Chain of Phosphatidylinositol 4-kinase beta (Homo sapiens) (Q9UBF8 2-816 limits assumed): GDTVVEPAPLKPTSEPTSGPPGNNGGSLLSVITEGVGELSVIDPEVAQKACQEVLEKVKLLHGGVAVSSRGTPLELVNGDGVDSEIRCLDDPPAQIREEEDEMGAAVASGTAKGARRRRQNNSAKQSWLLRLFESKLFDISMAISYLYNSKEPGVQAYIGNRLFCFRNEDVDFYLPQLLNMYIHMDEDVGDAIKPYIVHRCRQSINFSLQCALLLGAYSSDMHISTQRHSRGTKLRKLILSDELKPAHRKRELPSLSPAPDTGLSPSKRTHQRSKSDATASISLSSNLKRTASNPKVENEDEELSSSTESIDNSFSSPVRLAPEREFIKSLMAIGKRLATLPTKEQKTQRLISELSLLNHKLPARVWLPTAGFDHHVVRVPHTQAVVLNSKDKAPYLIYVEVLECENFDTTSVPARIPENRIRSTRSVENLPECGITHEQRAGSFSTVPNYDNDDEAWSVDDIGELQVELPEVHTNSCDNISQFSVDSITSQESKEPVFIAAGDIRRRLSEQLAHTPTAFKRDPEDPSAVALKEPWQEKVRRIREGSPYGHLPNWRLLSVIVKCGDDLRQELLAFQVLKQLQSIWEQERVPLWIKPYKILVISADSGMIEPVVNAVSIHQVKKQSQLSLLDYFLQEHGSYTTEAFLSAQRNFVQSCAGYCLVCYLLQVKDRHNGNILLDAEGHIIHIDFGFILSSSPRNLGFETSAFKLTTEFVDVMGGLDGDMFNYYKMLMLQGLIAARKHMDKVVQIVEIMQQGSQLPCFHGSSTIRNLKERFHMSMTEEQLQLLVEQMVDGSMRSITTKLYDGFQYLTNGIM
Series [16] has as its target Serine/threonine-protein kinase 17B (Homo sapiens) (UniProt O94768). Kind of series: Binding affinity to wild-type human full length DRAK2 (M1 to C372 residues) expressed in bacterial expression system assessed as residual binding level at 1 uM by Kinomescan method relative to control.
For series [17], the target named is Insulin receptor-related protein (Homo sapiens) (UniProt P14616). Kind of series: Binding affinity to wild-type human partial length INSRR (R950 to E1278 residues) expressed in bacterial expression system assessed as residual binding level at 1 uM by Kinomescan method relative to control.
Series [18] addresses Serine/threonine-protein kinase 33 (Homo sapiens) (UniProt Q9BYT3). Description: Binding affinity to wild-type human full length STK33 (M1 to L514 residues) expressed in bacterial expression system assessed as residual binding level at 1 uM by Kinomescan method relative to control.
The target of series [19] is cAMP-dependent protein kinase catalytic subunit alpha (Homo sapiens) (UniProt P17612). Description: Binding affinity to wild-type human partial length PKAC-alpha (G10 to F351 residues) expressed in bacterial expression system assessed as residual binding level at 1 uM by Kinomescan method relative to control.
The target in series [20] is Tyrosine-protein kinase TXK (Homo sapiens) (UniProt P42681). Kind of series: Binding affinity to wild-type human partial length TXK (L238 to W527 residues) expressed in bacterial expression system assessed as residual binding level at 1 uM by Kinomescan method relative to control.
Chain of Tyrosine-protein kinase TXK (Homo sapiens) (P42681 whole entry, the tested form may be a part): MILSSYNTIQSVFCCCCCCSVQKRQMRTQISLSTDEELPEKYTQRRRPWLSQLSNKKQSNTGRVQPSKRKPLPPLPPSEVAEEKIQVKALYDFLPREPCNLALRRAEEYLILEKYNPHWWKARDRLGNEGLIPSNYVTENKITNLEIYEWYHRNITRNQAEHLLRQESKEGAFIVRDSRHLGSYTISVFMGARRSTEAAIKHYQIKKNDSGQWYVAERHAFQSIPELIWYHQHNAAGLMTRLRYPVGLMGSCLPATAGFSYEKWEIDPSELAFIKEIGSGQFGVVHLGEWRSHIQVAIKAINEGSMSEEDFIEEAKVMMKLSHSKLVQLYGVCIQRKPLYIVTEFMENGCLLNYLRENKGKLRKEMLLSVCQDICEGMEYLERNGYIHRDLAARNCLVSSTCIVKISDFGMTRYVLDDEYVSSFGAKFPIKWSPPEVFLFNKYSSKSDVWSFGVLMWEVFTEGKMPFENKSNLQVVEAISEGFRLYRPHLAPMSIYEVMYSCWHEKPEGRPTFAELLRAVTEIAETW
Series [21] addresses SNF-related serine/threonine-protein kinase (Homo sapiens) (UniProt Q9NRH2). Description: Binding affinity to wild-type human partial length SNRK (M1 to E339 residues) expressed in mammalian expression system assessed as residual binding level at 1 uM by Kinomescan method relative to control.
The target of series [22] is Uncharacterized serine/threonine-protein kinase SBK3 (Homo sapiens) (UniProt P0C264). Kind of series: Binding affinity to wild-type human partial length SgK110 (L22 to R329 residues) expressed in bacterial expression system assessed as residual binding level at 1 uM by Kinomescan method relative to control.
Chain of Uncharacterized serine/threonine-protein kinase SBK3 (Homo sapiens) (P0C264 whole entry, the tested form may be a part): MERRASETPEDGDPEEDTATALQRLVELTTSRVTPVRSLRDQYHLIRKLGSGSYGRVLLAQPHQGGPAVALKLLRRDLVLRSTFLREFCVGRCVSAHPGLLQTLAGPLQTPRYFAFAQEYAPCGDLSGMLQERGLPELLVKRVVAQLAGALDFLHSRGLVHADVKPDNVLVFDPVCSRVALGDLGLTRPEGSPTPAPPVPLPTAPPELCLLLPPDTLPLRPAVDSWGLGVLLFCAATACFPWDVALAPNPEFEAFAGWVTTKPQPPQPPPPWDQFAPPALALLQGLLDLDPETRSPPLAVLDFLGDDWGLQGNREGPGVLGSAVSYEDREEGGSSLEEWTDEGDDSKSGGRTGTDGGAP
The target of series [23] is Mitogen-activated protein kinase kinase kinase kinase 1 (Homo sapiens) (UniProt Q92918). Description: Binding affinity to wild-type human full length HPK1 (M1 to R799 residues) expressed in bacterial expression system assessed as residual binding level at 1 uM by Kinomescan method relative to control.
The target of series [24] is Mitogen-activated protein kinase 10 (Homo sapiens) (UniProt P53779). Description: Binding affinity to wild-type human partial length JNK3 (V28 to Q422 residues) expressed in mammalian expression system assessed as residual binding level at 1 uM by Kinomescan method relative to control.
Chain of Mitogen-activated protein kinase 10 (Homo sapiens) (P53779 whole entry, the tested form may be a part): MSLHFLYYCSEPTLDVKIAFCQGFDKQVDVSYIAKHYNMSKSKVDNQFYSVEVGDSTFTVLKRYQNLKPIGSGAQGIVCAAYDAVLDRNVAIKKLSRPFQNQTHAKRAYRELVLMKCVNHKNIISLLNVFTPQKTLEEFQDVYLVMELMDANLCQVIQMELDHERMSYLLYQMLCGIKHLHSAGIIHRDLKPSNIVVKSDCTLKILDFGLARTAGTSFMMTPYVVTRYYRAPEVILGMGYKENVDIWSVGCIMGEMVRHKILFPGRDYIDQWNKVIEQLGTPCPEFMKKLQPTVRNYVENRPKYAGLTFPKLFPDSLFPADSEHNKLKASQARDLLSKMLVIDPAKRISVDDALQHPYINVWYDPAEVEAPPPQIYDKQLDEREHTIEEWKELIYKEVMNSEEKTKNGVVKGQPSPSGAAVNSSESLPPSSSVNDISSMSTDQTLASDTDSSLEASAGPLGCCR

Chain of Cyclin-dependent kinase 14 (Homo sapiens) (O94921 whole entry, the tested form may be a part): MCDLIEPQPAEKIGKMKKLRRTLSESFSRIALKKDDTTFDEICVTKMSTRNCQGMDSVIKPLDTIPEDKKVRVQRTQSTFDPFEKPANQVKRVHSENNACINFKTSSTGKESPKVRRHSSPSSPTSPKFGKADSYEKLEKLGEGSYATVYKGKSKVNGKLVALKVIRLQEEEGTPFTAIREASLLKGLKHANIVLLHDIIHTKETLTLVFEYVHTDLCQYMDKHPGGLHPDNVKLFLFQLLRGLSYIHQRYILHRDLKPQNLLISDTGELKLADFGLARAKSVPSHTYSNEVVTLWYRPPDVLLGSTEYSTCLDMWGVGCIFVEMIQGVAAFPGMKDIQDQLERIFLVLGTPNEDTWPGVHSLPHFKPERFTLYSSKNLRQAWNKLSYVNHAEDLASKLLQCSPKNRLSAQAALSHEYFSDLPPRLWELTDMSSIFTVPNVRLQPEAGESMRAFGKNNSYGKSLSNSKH

In the case of `C=CC(=O)Nc1cc(Nc2ncc(Cl)c(Nc3ccccc3S(=O)(=O)C(C)C)n2)c(OC)cc1N(C)CCN(C)C`, the Activity in series [1] stood at 99%; in series [2], 57%; in series [3], 94%; in series [4], 65%; in [5] it was 29%; in series [6] it was 0%. The Activity was found to be 83% in series [7]; 80% in series [8]; 64% in series [9]; 83% in series [10]; 3.6% in series [11]; 100% in series [13]. Besides, the Activity was 66% in series [14]; 69% in [15]; 100% in [16]; 0.25% in [17]; 2% in series [18]; 100% in series [19]. For the same compound, the Activity in series [20] is 0.65%; in series [21], 72%; in series [22] it was 23%; in [23], 15%; in series [24], 82%. Further, the concentration at 2 h in series [12] is 0.15 µM.
